Compound activity (PubChem)
Compounds with a hit are over-represented: about 2.3% of the library has one in this group of screens.
TRPC4 potent: positive allosteric modulators of TRPC4, primary screen, cell-based, mouse TRPC4beta, HEK293 mu-opioid, Fluo-4 calcium; DAMGO EC20, Fluo-4 Ca2+ flux; active compounds read high; B-score at 10 µM; 0.42% of 310,000 active;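 active = B-score of calcium response area above 5 SD of library B-scores, with initial fluorescence ratio within 5 SD of library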;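 also: B-score of integrated fluorescence ratio over time as area under calcium response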
TRPC6 activator: mouse TRPC6 channel activators, primary screen, cell-based, HEK293, membrane potential dye. HEK293-TRPC6 membrane potential dye fluorescence; active compounds read high. B-score at 10 µM. 0.13% of 310,000 active. AID 2550, 2010;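 active = B-score of the integrated fluorescence ratio above library mean plus 3 SD, and starting fluorescence ratio within library mean plus 5 SD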;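 also: higher score means more depolarization so channel activation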
Target sequence (Q61143 whole entry, looked up): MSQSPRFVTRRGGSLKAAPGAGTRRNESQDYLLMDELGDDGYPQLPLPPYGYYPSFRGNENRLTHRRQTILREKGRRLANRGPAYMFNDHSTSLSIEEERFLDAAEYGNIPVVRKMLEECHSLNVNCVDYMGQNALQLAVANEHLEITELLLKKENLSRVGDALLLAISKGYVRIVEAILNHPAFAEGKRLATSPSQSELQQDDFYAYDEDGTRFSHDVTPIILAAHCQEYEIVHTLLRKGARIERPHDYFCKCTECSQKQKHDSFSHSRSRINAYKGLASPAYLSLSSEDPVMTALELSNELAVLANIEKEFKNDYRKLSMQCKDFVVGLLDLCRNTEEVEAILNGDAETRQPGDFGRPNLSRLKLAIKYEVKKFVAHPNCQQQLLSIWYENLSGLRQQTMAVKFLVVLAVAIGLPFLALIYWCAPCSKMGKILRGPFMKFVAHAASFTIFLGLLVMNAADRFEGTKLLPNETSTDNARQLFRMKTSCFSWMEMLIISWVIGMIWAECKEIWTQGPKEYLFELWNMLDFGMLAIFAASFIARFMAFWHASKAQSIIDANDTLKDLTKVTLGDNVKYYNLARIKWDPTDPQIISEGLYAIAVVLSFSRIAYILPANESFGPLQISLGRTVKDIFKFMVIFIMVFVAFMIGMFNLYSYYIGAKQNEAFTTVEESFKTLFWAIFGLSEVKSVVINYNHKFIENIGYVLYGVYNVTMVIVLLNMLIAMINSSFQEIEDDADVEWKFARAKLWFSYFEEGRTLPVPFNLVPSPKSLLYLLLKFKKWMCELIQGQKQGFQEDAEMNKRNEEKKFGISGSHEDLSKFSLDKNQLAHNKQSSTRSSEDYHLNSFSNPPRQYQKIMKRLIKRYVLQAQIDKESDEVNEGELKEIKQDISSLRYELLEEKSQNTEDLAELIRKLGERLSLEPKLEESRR
TRPC4 act: activators of mouse TRPC4 channel, primary screen, Fluo4 calcium, HEK293 TRPC4beta/mu-opioid cells; AID 2237, 2010; Fluo4 calcium fluorescence; active compounds read high; B-score at 10 µM; Short transient receptor potential channel 4 (Mus musculus), Q9QUQ5; 0.49% of 310,000 active;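 active = B-score above 5 SD of library B-scores, and initial fluorescence ratio not above library mean plus 5 SD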;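 also: positive B-score marks a calcium rise read as TRPC4 activation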
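system = HEK293 cells stably co-expressing mouse TRPC4beta and mu-opioid receptor | schedule = Fluo4 dye loading 45 min at room temperature, 110 s recording | measure = B-scored integrated calcium fluorescence ratio | signal = Fluo4 calcium-sensitive dye fluorescence, kinetic, 1 Hz baseline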
TRPC6 inh: mouse TRPC6 channel inhibitors, primary screen, cell-based, HEK293, membrane potential dye | ACh-evoked depolarization; active compounds read low | B-score at 10 µM | 1.1% of 310,000 active;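 active = B-score under library mean minus 3 SD, initial fluorescence not abnormally high, positive integrated signal ratio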;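 also: B-score derived from integrated fluorescence ratio over the kinetic read; more negative B-score means stronger inhibition of depolarization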
TRPC4 inh: inhibitors of mouse TRPC4 channel, primary screen, Fluo4 calcium, HEK293 TRPC4beta/mu-opioid cells; Short transient receptor potential channel 4 (Mus musculus), Q9QUQ5; DAMGO-evoked Fluo4 calcium flux; active compounds read low; B-score at 10 µM; 0.39% of 300,000 active;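 active = B-score over 3 SD under the library average, no early fluorescence shift, positive overall ratio signal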
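Test system – stable TRPC4beta/mu-opioid receptor HEK293 cells · Probe or stimulus – DAMGO, a submaximal dose followed by a maximal one · Dosing – one concentration per compound · Signal – Fluo4 calcium fluorescence by kinetic imaging, 5 s 1 Hz baseline · Evaluation – per-well B score of integrated baseline-normalized Fluo4 ratio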
HEK293 MPD ctr: parental HEK293 membrane potential modulation, confirmation, counter-screen for TRPC6 modulator project, cell-based | membrane potential signal change, % at 10 µM | 51% of 2,400 active | shares compounds with TRPC6 inh | membrane potential dye fluorescence | AID 488924, 2010;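 active = membrane potential signal moves up or down beyond 5 SD from buffer-only wells, on both duplicate plates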
HEK293 MPD ctr 2: parental HEK293 nonspecific activity of TRPC6 modulators, second screen. membrane potential dye fluorescence; after compound, maximal acetylcholine stimulation. shares compounds with TRPC6 inh. inhibition, % at 10 µM. 14% of 2,400 active;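 active = membrane potential signal drops by more than 5 SD from the mean control signal, in both duplicate plates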;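 also: plate controls were acetylcholine ECmax control wells for no effect and buffer only wells for full effect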
TRPC4 ctr mod: TRPC4 modulation by TRPC6 hit compounds, confirmation, selectivity assay for TRPC6 modulator project, cell-based, HEK293 TRPC4/mu-opioid, membrane potential dye, mouse | shares compounds with TRPC6 inh | membrane potential fluorescence | percent change from control (negative = decrease, positive = increase), % at 10 µM | 69% of 2,400 active;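 active = membrane potential signal moved up or down beyond 5 SD of buffer control wells, in both duplicate plates, actives on both sides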;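 also: plate controls were assay buffer wells for no effect and DAMGO maximal-effect wells for full effect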
TRPC4/MOR inh 2: second selectivity test of TRPC6 modulators against mouse TRPC4; 55% of 2,400 active; HEK293 TRPC4/mu-opioid, membrane potential dye fluorescence; stimulated with maximal-effect DAMGO; inhibition, % at 10 µM; shares compounds with TRPC6 inh;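 active = drop in membrane potential signal beyond 5 SD of the control wells in both duplicate plates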;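 also: TRPC4 counter screen for TRPC6 hits run under conditions tuned for TRPC6 not TRPC4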
TRPC6 inh conf: mouse TRPC6 channel inhibitors, confirmation, HEK293 cells, membrane potential dye, duplicate. shares compounds with TRPC6 inh. ACh-evoked depolarization. inhibition, % at 10 µM. 43% of 3,300 active;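 active = fluorescence ratio falls more than 5 SD below the full-stimulation control mean, in both duplicate runs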;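 also: integrated fluorescence ratio of peak minus minimum over baseline after agonist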
TRPC6 act conf: mouse TRPC6 channel activators, confirmation, HEK293 cells, membrane potential dye, duplicate. shares compounds with TRPC6 inh. HEK293-TRPC6 membrane potential dye fluorescence, FDSS. activation, % at 10 µM. 11% of 2,800 active. AID 488961, 2010;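 active = ratio signal rise beyond 5 SD above unstimulated control wells' mean, seen in both duplicate runs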;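 also: plate controls were buffer EC0 wells for no effect and acetylcholine ECmax response for full effect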
* = called active by the depositor.

Screening Cc1ccc(N2CCOCC2)c2c1C(=O)c1ccccc1C2=O returned TRPC4 potent inactive, TRPC6 activator inactive, TRPC4 act inactive, TRPC6 inh -5.1*, TRPC4 inh inactive, HEK293 MPD ctr -195%*, HEK293 MPD ctr 2 inactive, TRPC4 ctr mod -34%*, TRPC4/MOR inh 2 71%*, TRPC6 inh conf 43%* and TRPC6 act conf inactive.
For CN(C)CCNS(=O)(=O)c1ccc(N2CCc3ccccc32)c([N+](=O)[O-])c1 the results were TRPC4 potent inactive, TRPC6 activator inactive, TRPC4 act inactive, TRPC6 inh -7.2*, TRPC4 inh inactive, HEK293 MPD ctr -129%*, HEK293 MPD ctr 2 inactive, TRPC4 ctr mod -28%*, TRPC4/MOR inh 2 73%*, TRPC6 inh conf 60%* and TRPC6 act conf inactive.
Screening CCCN1CCCc2cc(CN(CCCN3CCOCC3)C(=O)Nc3ccc(OCC)cc3)ccc21 returned TRPC4 potent inactive, TRPC6 activator inactive, TRPC4 act inactive, TRPC6 inh -5.3*, TRPC4 inh inactive, HEK293 MPD ctr inactive, HEK293 MPD ctr 2 inactive, TRPC4 ctr mod inactive, TRPC4/MOR inh 2 38%*, TRPC6 inh conf inactive and TRPC6 act conf inactive.
For Cc1ccc2c(c1)NC(=O)C(CC(=O)Nc1ccc(Br)c(C)c1)O2 (stereo not given) the results were TRPC4 potent inactive, TRPC6 activator inactive, TRPC4 act inactive, TRPC6 inh inactive and TRPC4 inh inactive.
For Cc1c(C(=O)N(C)CCCCN2CCOCC2)oc2c(F)cccc12 the results were TRPC4 potent inactive, TRPC6 activator inactive, TRPC4 act inactive, TRPC6 inh inactive and TRPC4 inh inactive.
`CCOc1ccc(C(=O)NCC(C)C)cc1` gave TRPC4 potent inactive, TRPC6 activator inactive, TRPC4 act inactive, TRPC6 inh inactive and TRPC4 inh inactive.
COc1cccc2cc(C(=O)NCCc3ccccc3)oc12 was read as TRPC4 potent inactive, TRPC6 activator inactive, TRPC4 act inactive, TRPC6 inh -6.2*, TRPC4 inh inactive, HEK293 MPD ctr 90%*, HEK293 MPD ctr 2 inactive, TRPC4 ctr mod 16%*, TRPC4/MOR inh 2 inactive and TRPC6 inh conf inactive.
